Consider one compound from ChEMBL document CHEMBL3745671, “Discovery of N-[5-(6-Chloro-3-cyano-1-methyl-1H-indol-2-yl)-pyridin-3-ylmethyl]-ethanesulfonamide, a Cortisol-Sparing CYP11B2 Inhibitor that Lowers Aldosterone in Human Subjects” (J Med Chem, 2015).

The nature of series [1]: Half life in continuous angiotensin 2 infusion Sprague-Dawley rat model at 3 mg/kg, po and 1 mg/kg, iv. The format is ADME, organism-based. Conditions: in vivo.
Series [2] in a line: Half life in human liver microsomes after 30 mins by LC/MS/MS analysis. The format is ADME.
Series [3] is described as follows: AUC (0 to 24 hrs) in continuous angiotensin 2 infusion Sprague-Dawley rat model at 3 mg/kg, po. In kind it is ADME, organism-based. Also noted: time < 24 hr, dose 3 mg/kg, route oral. Conditions: in vivo. The method in brief: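 Male Sprague Dawley rats, 200–300 g. IV: 0.3 mg/1 mL/kg (free base) slow injection via jugular vein, n=2. Oral gavage at 1 mg/5 mL/kg or 3 mg/5 mL/kg in solution, n=3. Jugular catheter blood at 5 min (iv only), 0.25–8 h into EDTA; plasma after protein precipitation with acetonitrile containing internal standard, HPLC-MS; noncompartmental parameters.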

Series [4] relates to Homo sapiens. Kind of series: Decrease in plasma aldosterone level in human at 200 mg/kg, po bid measured over 24 hrs. Conditions: in the assay text read “200 mg” for “200 mg/kg”. In kind it is functional. The method in brief:
(§1)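 Healthy male and female volunteers, 18-63 years, restricted sodium/potassium diet; double-blind randomized placebo-controlled, oral 30, 60, 100 or 200 mg bid (drug:placebo 5:2).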

Series [5] relates to Homo sapiens. The series is described as follows: Dose normalized AUCtau in healthy human at 60 mg/kg, po bid. In kind it is ADME, organism-based. Conditions: in vivo. The method in brief:
(§2)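 Double-blind, randomized, placebo-controlled study in healthy male and female volunteers aged 18-63 on a restricted sodium/potassium diet. Oral bid doses of 30, 60, 100 or 200 mg, drug:placebo 5:2. N per dose 10–17. AUCtau, Cmax and median Tmax reported; dose-normalized values are AUCtau/dose and Cmax/dose.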

The subject of series [6] is Homo sapiens. The series is described as follows: Dose normalized Cmax in healthy human at 200 mg/kg, po bid. In kind it is ADME, organism-based. Conditions: in vivo. The method in brief:
as §2

The nature of series [7]: Tmax in healthy human at 60 mg/kg, po bid. The format is ADME, organism-based. Conditions: in vivo. The method in brief:
as §2

In series [8] the test system is Homo sapiens. The series is described as follows: Dose normalized Cmax in healthy human at 60 mg/kg, po bid. In kind it is ADME, organism-based. Conditions: in vivo. The procedure, abridged:
as §2

Series [9] is described as follows: Equilibrium solubility of the compound in buffer at pH 6.8. The format is physicochemical. The method in brief: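 Equilibrium solubility measured in buffer at pH 6.8.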
In series [10] the target is T1, Cytochrome P450 11B2, mitochondrial (Rattus norvegicus, UniProt P30099).
T1 sequence (P30099 whole entry): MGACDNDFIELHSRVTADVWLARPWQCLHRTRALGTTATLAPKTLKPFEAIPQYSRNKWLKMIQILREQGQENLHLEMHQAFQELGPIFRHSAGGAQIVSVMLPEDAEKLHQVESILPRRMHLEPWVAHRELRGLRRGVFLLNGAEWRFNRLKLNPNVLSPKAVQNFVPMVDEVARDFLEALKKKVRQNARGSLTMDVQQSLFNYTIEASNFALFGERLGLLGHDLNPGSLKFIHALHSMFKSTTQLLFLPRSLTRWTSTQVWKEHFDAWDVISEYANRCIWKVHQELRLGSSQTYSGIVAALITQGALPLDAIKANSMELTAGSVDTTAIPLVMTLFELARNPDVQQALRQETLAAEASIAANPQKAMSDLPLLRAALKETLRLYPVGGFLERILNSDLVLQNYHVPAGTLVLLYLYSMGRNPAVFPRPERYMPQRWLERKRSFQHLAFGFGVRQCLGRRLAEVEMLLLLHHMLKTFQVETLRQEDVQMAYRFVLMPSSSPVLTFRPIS
The series is described as follows: Inhibition of recombinant rat CYP11B2 using 11-deoxycorticosterone as substrate after 2 hrs by scintillation proximity assay.

Series [11] concerns Homo sapiens. Kind of series: Decrease in urinary aldosterone excretion in po dosed human administered as bid measured over 24 hrs. In kind it is functional, organism-based. Conditions: Urine. The procedure, abridged:
as §1

A value given as a limit tells only on which side of the number the result lay.

Consider `CCS(=O)(=O)NCc1cncc(-c2c(C#N)c3ccc(Cl)cc3n2C)c1`, for which the half-life in series [1] was 1.1 h; in [2] it was 1.28 h. Besides, the AUC(0-t) at 24 h in series [3] turned out to be 5.79 µM·h. For the same compound, in the series on Homo sapiens [4], the “%max” value is listed as 70%. Also, the AUC/dose with Homo sapiens [5] came out at 17.1 ng·h/mL/mg. Moreover, the Cmax/dose turned out to be 1.5 ng/mL with Homo sapiens [6] and 2.8 ng/mL with Homo sapiens [8]. In series [7], the Tmax turned out to be 3 h. In addition, the solubility (thermodynamic) in series [9] was < 5 µM. Besides, in series [10], the IC50 was 27.4 µM. Also, the Activity entry with Homo sapiens [11] is “Dose-dependent effect”.
